Screening results as filed in PubChem BioAssay.
PAD4 FP inh – human PAD4 inhibitors, primary screen, biochemical, fluorescence polarization, 1536-well format; recombinant PAD4, RCA probe fluorescence polarization; inhibition, % at 6.36 µM; Protein-arginine deiminase type-4 (Homo sapiens), Q9UM07; 0.41% of 330,000 active;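 active means percent inhibition above a cutoff equal to the mean of all tested compounds plus 3 SD, cut at about 15% in these data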
Apaf1 inhib – inhibitors of human Apaf-1 apoptosome, primary screen, biochemical, DEVD-Rh110 fluorescence, uHTS. Apoptotic protease-activating factor 1 (Homo sapiens), O14727. reconstituted apoptosome caspase-3 activity. inhibition, % at 20 µM. 0.71% of 330,000 active. AID 489030, 2010; active means inhibition of at least 40% at 20 µM
Target sequence (O14727 whole entry, looked up): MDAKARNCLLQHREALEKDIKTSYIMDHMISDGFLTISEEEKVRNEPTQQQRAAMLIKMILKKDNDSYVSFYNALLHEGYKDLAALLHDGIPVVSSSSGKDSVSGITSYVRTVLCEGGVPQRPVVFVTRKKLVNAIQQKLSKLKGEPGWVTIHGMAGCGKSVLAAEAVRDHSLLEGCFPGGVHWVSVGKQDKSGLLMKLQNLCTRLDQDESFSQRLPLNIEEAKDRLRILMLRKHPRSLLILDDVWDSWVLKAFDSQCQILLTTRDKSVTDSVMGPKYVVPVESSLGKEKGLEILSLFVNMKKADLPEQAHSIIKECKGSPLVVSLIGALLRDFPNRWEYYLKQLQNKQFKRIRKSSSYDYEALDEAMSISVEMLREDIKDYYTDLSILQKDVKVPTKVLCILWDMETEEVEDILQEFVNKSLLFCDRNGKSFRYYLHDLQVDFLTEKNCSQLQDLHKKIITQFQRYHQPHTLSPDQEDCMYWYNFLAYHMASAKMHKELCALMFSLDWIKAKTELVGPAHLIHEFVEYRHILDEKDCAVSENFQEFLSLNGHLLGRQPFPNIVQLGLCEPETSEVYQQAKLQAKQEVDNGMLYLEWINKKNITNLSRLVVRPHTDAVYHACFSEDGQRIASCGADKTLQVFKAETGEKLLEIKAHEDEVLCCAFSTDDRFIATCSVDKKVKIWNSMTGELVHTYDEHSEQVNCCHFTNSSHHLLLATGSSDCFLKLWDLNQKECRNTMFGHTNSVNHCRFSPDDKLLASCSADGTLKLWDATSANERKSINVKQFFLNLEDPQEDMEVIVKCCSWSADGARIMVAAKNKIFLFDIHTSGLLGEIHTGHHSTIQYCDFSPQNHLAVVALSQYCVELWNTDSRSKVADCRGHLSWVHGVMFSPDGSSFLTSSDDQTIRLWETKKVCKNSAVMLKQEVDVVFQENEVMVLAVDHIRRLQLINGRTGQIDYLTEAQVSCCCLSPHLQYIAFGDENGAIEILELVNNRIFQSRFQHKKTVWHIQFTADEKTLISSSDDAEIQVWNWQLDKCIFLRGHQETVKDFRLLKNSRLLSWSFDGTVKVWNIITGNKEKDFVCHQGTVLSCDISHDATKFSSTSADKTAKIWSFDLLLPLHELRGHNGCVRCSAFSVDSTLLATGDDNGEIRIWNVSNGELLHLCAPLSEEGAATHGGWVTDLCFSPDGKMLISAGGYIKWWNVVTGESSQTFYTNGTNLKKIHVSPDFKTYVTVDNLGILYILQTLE
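Material: cell-free apoptosome with Apaf-1, procaspase-3 and caspase-9; Buffer or medium: Hepes pH 7.5 with detergent and BSA; Reagent: cytochrome c trigger plus (Z-DEVD)2-Rh110 caspase-3 substrate; Times: compound with Apaf-1, dATP, procaspase-3 30 min, then 50 min reaction, room temperature; Technique: Rh110 fluorescence intensity.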
PRMT1 inh – PRMT1 methyltransferase inhibitors, primary screen, biochemical, fluorescence polarization. Protein arginine N-methyltransferase 1 (Homo sapiens), Q99873. recombinant PRMT1, activity-based probe fluorescence polarization. inhibition, % at 2.79 µM. 1.3% of 370,000 active. AID 652257, 2013;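 active means inhibition above about 21% made by adding two undisclosed values, limit read from the data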
TDP2 inh – human TDP2 enzyme inhibitors, primary screen, biochemical, epi absorbance, recombinant enzyme; Tyrosyl-DNA phosphodiesterase 2 (Homo sapiens), O95551; T5PNP hydrolysis, p-nitrophenol absorbance 415 nm; inhibition, % at 12.8 µM; 0.34% of 370,000 active; AID 720702, 2013;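 active means inhibition above the mean of all tested compounds plus 3 SD, set per campaign, cut at about 25% in these data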
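Test system: Human TDP2 enzyme | Reagent: 5 mM T5PNP | Compound dosing: 12.8 µM single point, 1% DMSO | Incubation: Enzyme reaction with compound for 2 h at 37 °C | Technique: p-Nitrophenol epi absorbance | Read-out: % inhibition relative to enzyme-containing and enzyme-free wells | Benchmarks: High control without enzyme, low control DMSO plus TDP2 | Replicates: Singlicate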
GSTO1 counter – inhibitors of recombinant GSTO1, primary screen, counter-screen for RBBP9 inhibitor project, biochemical, fluorescence polarization; 1.1% of 300,000 active; activity-based probe fluorescence polarization; inhibition, % at 5.96 µM; Glutathione S-transferase omega-1 (Homo sapiens), P78417;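 active means inhibition above the campaign mean inhibition plus 3 SD, cut at about 35% in these data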
GSTO1 confirm – GSTO1 inhibitor hit confirmation, counter-screen for RBBP9 inhibitor project, biochemical, fluorescence polarization, triplicate. shares compounds with GSTO1 counter. recombinant GSTO1, probe fluorescence polarization. inhibition, % at 5.96 µM. 54% of 2,400 active;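 active means inhibition above the primary screen's cutoff, its mean inhibition plus 3 SD, cut at about 35% in these data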;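 further: loss of polarization as inhibitors block binding of rhodamine sulfonate ester activity probe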
GSTO1 recomb ABPP – inhibitors of purified human GSTO1, late-stage follow-up, biochemical, gel ABPP, SE-Rh probe, percent inhibition | AID 463110, 2010 | recombinant GSTO1, gel ABPP SE-Rh probe fluorescence | inhibition, % at 1 µM | 30% of 130 active | shares compounds with GSTO1 counter;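 active means inhibition of the enzyme GSTO1 above about 75%, limit read from the data; inactive means inhibition below that limit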
Large screens that a line does not name were inactive (follow-up assays come after a bar, where shown). Sampled rows, rich in hits. Any-hit rate of the full collection: about 2.6%.

CNCc1ccccc1Sc1ccc(O)c(O)c1	PRMT1 inh 66, GSTO1 counter 74 (no result: Apaf1 inhib) | GSTO1 confirm 71
O=C(NCCc1c[nH]c2ccccc12)c1ccc(Sc2ccccc2Cl)c([N+](=O)[O-])c1	none (no result: PAD4 FP inh, Apaf1 inhib, GSTO1 counter)
O=Nc1c(O)c2ccccc2c2ccccc12	GSTO1 counter 78.0 (no result: Apaf1 inhib) | GSTO1 confirm 80.7
Cc1ccc(-c2cc(=O)c3cc(F)ccc3[nH]2)cc1	none
O=C(NNC(=O)c1ccccc1O)c1ccc(NS(=O)(=O)c2ccc(F)cc2)cc1	GSTO1 counter 48 | GSTO1 confirm inactive
C[C@H]1CCCN1c1ccc2c(c1)O[C@H]1CCN(C1)S2(=O)=O	none (no result: PAD4 FP inh, Apaf1 inhib, GSTO1 counter)
CC(=NCCCn1ccnc1)c1c(-c2ccccc2)[nH]n(-c2nc3ccccc3s2)c1=O	GSTO1 counter 56.6 | GSTO1 confirm inactive
COc1cccc(N2C(=O)CC(Sc3nc(C)cc(C)n3)C2=O)c1 (stereo unspecified)	none
CCOc1ccc(CNc2ccc(N3CCCC3)cc2)cc1	GSTO1 counter 66.2 (no result: PRMT1 inh, TDP2 inh) | GSTO1 confirm 55.4
CCOc1ccccc1C(=O)NCC(=O)N(C)CC(=O)Nc1ccc(N2CCOCC2)cc1	none (no result: PAD4 FP inh, Apaf1 inhib, GSTO1 counter)
CSc1ccc(C=NNC(=O)c2cc(-c3ccc(Cl)cc3)n[nH]2)cc1	none (no result: PAD4 FP inh, Apaf1 inhib, GSTO1 counter)
CC(=O)Oc1ccc(C(=O)OCC(=O)c2c(N)n(C)c(=O)n(C)c2=O)cc1OC(C)=O	GSTO1 counter 35
CC(C)NC(=O)CN1CCN(C(=O)CCl)CC1	GSTO1 counter 38 | GSTO1 confirm 58 | GSTO1 recomb ABPP inactive
Cc1ccc(NC(=O)/C(C#N)=C(\N)C(Cl)(Cl)Cl)nc1	GSTO1 counter 47.3 (no result: PRMT1 inh, TDP2 inh) | GSTO1 confirm 76.4
O=C(CN1CCOCC1)N/N=C/c1c(O)ccc2ccccc12	GSTO1 counter 37.7 | GSTO1 confirm inactive
Cc1ccc(OCc2nc(-c3ccccn3)no2)c(Br)c1	none
O=C1Nc2ccccc2/C1=N\N=C\c1ccc(O)c(O)c1	PRMT1 inh 33, GSTO1 counter 69 | GSTO1 confirm inactive
CC1=CC(C)(C)N(C(=O)CCl)c2ccccc21	GSTO1 counter 65 | GSTO1 confirm 58 | GSTO1 recomb ABPP inactive
CCOC(=O)C1=C(C)N=c2s/c(=C\c3cccc(OCC(=O)O)c3)c(=O)n2C1c1ccccc1OC (stereo unspecified)	none
CCCOc1cccc(-c2nn(-c3ccccc3)cc2/C=C(\C#N)C(=O)NCCCn2ccnc2)c1	none
CC(=O)C1=C(c2ccccc2)NC(=S)NC1c1cc(Cl)c(OC(C)C)c(Cl)c1 (stereo unspecified)	none
COc1ccc(-c2cc(-c3nnc(SCc4cccc5ccccc45)n3N)[nH]n2)cc1	none (no result: PAD4 FP inh, Apaf1 inhib, GSTO1 counter)
Oc1ccc(CCNc2c3ccccc3nc3ccccc23)cc1O	GSTO1 counter 47.8 | GSTO1 confirm inactive
Cc1cc(NS(=O)(=O)c2ccc(NC(=O)CSc3nc4sc(C)c(C)c4c(=O)n3Cc3ccco3)cc2)nc(C)n1	PRMT1 inh 24 (no result: PAD4 FP inh, Apaf1 inhib, GSTO1 counter)
O=C(c1ccccc1)C1CCN(c2ncnc3sccc23)CC1	none (no result: PAD4 FP inh, Apaf1 inhib, GSTO1 counter)
CC(=O)Nc1cccc(NC(=O)c2cccc(-c3ccc(O)cc3)c2)c1	none
NC(=O)CCn1c(C(=O)c2ccc(Cl)cc2)c2ccccc2[n+]1[O-]	GSTO1 counter 50 | GSTO1 confirm inactive
O=C1c2ccc3c4c(ccc(c24)C(=O)N1c1cccc(O)c1)CC3	none
Cc1ccc(C)c(S(=O)(=O)C(C#N)c2nc3ccccc3nc2N2CCOCC2)c1 (stereo unspecified)	none
CC(=O)N1CCc2c(sc(NC(=O)CS(=O)(=O)c3ccc(F)cc3)c2C(N)=O)C1	none
CN(C)CC(c1ccc(O)cc1)C1(O)CCCCC1 (stereo unspecified)	none (no result: PAD4 FP inh, Apaf1 inhib, GSTO1 counter)
O=C(c1[nH]ncc1-c1cccc(Br)c1)C1CO1 (stereo unspecified)	GSTO1 counter 82 | GSTO1 confirm 90 | GSTO1 recomb ABPP inactive
CCOc1ccc(-c2nc(CCl)cs2)cc1	GSTO1 counter 79.3 | GSTO1 confirm 92.5 | GSTO1 recomb ABPP inactive
Nc1[nH]c(C(=O)c2ccccc2)c(-c2cccc3ccccc23)c1C(=O)NC1CCCCC1	none (no result: PAD4 FP inh, Apaf1 inhib, GSTO1 counter)
Cc1cccc(CC(=O)Nc2ccon2)c1	GSTO1 counter 59 | GSTO1 confirm inactive
CCc1ccc[n+](-c2[nH]c(=O)sc2/C=N/N=C(\N)[O-])c1	none
[O-][N+]1=c2ccc(Nc3ccccc3)cc2=NC12CCCCC2	GSTO1 counter 58 (no result: Apaf1 inhib) | GSTO1 confirm 35
Cc1ccnc(N/N=C/c2ccco2)n1	none
CC(C)CN1C(=O)[C@]2(CC(=O)N(C)C2c2ccccc2)c2cc(-n3cc(CN(C)C)nn3)ccc21 (stereo partly specified)	none (no result: PAD4 FP inh, Apaf1 inhib, GSTO1 counter)
Cc1ccc(CNc2ccc(N3CCOCC3)cc2)cc1	none
CC(=O)C1=C(c2ccccc2)NC(=S)NC1c1ccc(O)c(O)c1 (stereo unspecified)	GSTO1 counter 45.3 | GSTO1 confirm inactive
COc1ccc(N(C(=O)C2CCCCC2)S(=O)(=O)c2cccc3cccnc23)cc1	none
CC(C)=CCc1c(O)c(CC=C(C)C)c2c(c1O)-c1cc(O)c(O)cc1CC2	GSTO1 counter 39 (no result: PRMT1 inh, TDP2 inh) | GSTO1 confirm inactive
O=C(N/N=C(\c1ccccc1)c1cccnc1)c1cc(O)ccc1O	none
O=C1/C(=N\S(=O)(=O)c2cccs2)C([n+]2ccccc2)=C([O-])c2ccccc21	GSTO1 counter 92 | GSTO1 confirm 86
COC(=O)CCCC1=CC2=C(c3ccccc3)C(=O)C(C)(OC(=O)C3CCCC3)C(=O)C2=CN1CC1CC1 (stereo unspecified)	GSTO1 counter 49.1 | GSTO1 confirm inactive
c1cncc(-c2nc(-c3ccc4c(c3)OCCO4)cs2)c1	none
O=C(Nc1ccc(Cl)cc1)c1nc[nH]c1C(=O)NCCCNC(=O)c1[nH]cnc1C(=O)Nc1ccc(Cl)cc1	none (no result: PRMT1 inh, TDP2 inh, GSTO1 counter)
CCC(C)CN1C(=O)CN(S(C)(=O)=O)CC1(C)C(=O)Nc1c(C)cccc1C (stereo unspecified)	none (no result: PAD4 FP inh, Apaf1 inhib, GSTO1 counter)
Nc1c(C(=O)NCc2ccco2)sc2nc3c(cc12)C(=O)CCC3	GSTO1 counter 47.5 | GSTO1 confirm inactive
